Source: ChEMBL document CHEMBL4014266, “Anti-Neurodegenerative Biflavonoid Glycosides from Impatiens balsamina” (J Nat Prod, 2017)

What was measured:
[1] = tested on: SK-OV-3; experiment: Cytotoxicity against human SKOV3 cells after 48 hrs by SRB assay; format: functional, cell-based; settings: SK-OV-3, 48 h
Procedure, shortened: (§1)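 Quantitative staining of cellular protein with sulforhodamine B across human tumour lines A549, SK-OV-3, SK-MEL-2 and Bt549; IC50 derived. Etoposide served as positive control.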

[2] = tested on: SK-MEL-2; experiment: Cytotoxicity against human SK-MEL-2 cells after 48 hrs by SRB assay; format: functional, cell-based; settings: SK-MEL-2, 48 h; procedure, shortened: as §1
[3] = tested on: BT-549; experiment: Cytotoxicity against human BT549 cells after 48 hrs by SRB assay; format: functional, cell-based; settings: BT-549, 48 h; procedure, shortened: as §1
[4] = tested on: A549; experiment: Cytotoxicity against human A549 cells after 48 hrs by SRB assay; format: functional, cell-based; settings: A549, 48 h; procedure, shortened: as §1
[5] = Cytotoxicity against rat C6 cells assessed as cell viability at 20 uM after 24 hrs by MTT assay relative to control; format: cell-based; settings: read-out: Activity
Procedure, shortened: (§2)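 C6 cells seeded at 1 × 10^5 cells/well; after 1 d switched to serum-free DMEM with 20 μM compound for 24 h. NGF in conditioned medium measured by ELISA as percent of untreated control (100%); viability by MTT as percent. 6-shogaol as positive control.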

[6] = Cytotoxicity against mouse BV2 cells assessed as cell viability at 20 uM after 24 hrs by MTT assay relative to control; format: cell-based, BV-2; settings: read-out: Activity
Procedure, shortened: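 BV-2 cells seeded at 4 × 10^4 cells/well, treated with 20 μM compound; viability read by MTT and expressed as percent. Mean ± SD of three independent experiments.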

[7] = tested on: C6; experiment: Neuroprotective activity in rat C6 cells assessed as NGF secretion at 20 uM after 24 hrs by ELISA relative to control; format: functional; procedure, shortened: as §2
[8] = tested on: BV-2; experiment: Antiinflammatory activity in mouse BV2 cells assessed as inhibition of LPS-induced nitrite production after 24 hrs by Griess assay; format: functional, cell-based; settings: BV-2, 24 h
Procedure, shortened: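 BV-2 microglia seeded at 4 × 10^4 cells/well, exposed to graded doses of compounds with LPS stimulation. Nitrite quantified against a sodium nitrite standard curve; IC50 taken as the concentration giving 50% inhibition of NO production. L-NMMA as positive control. Mean ± SD of three independent experiments.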

Compound | IC50 [1] | IC50 [2] | IC50 [3] | IC50 [4] | viability at 24 h, 20 µM [5] | viability at 24 h, 20 µM [6] | Activity [7] | IC50 [8]
C[C@@H]1O[C@@H](OC[C@H]2O[C@@H](Oc3c(-c4ccc(O)cc4)oc4c([C@]56O[C@@]5(c5ccc(O)cc5)Oc5cc(O)cc(O)c5C6=O)c(O)cc(O)c4c3=O)[C@H](O)[C@@H](O)[C@@H]2O)[C@H](O)[C@H](O)[C@H]1O | > 10 µM | > 10 µM | > 10 µM | > 10 µM | 109% | 100% | 74.27% | 31 µM
C[C@@H]1O[C@@H](OC[C@H]2O[C@@H](Oc3c(-c4ccc(O)cc4)oc4c([C@@]56O[C@]5(c5ccc(O)cc5)Oc5cc(O)cc(O)c5C6=O)c(O)cc(O)c4c3=O)[C@H](O)[C@@H](O)[C@@H]2O)[C@H](O)[C@H](O)[C@H]1O | > 10 µM | > 10 µM | > 10 µM | > 10 µM | 102% | 99.9% | 88.36% | 39.2 µM
O=c1c(O[C@@H]2O[C@H](CO)[C@@H](O)[C@@H](O)[C@H]2O)c(-c2ccc(O)cc2)oc2cc(O)cc(O)c12 | > 10 µM | > 10 µM | > 10 µM | > 10 µM | 105% | 97.5% | 83.79% | 80.4 µM
O=C1c2c(O)cc(O)cc2O[C@]2(c3ccc(O)cc3)O[C@]12c1c(O)cc(O)c2c(=O)c(O[C@@H]3O[C@H](CO)[C@@H](O)[C@H](O)[C@H]3O)c(-c3ccc(O)cc3)oc12 | > 10 µM | > 10 µM | > 10 µM | > 10 µM | 107% | 104% | 90.12% | 56.9 µM
O=C1c2c(O)cc(O)cc2O[C@@]2(c3ccc(O)cc3)O[C@@]12c1c(O)cc(O)c2c(=O)c(O[C@@H]3O[C@H](CO)[C@@H](O)[C@H](O)[C@H]3O)c(-c3ccc(O)cc3)oc12 | > 10 µM | > 10 µM | > 10 µM | > 10 µM | 113% | 110% | 121.42% | 33.3 µM
C[C@@H]1O[C@@H](O[C@H]2[C@H](Oc3c(-c4ccc(O)cc4)oc4cc(O)cc(O)c4c3=O)O[C@H](CO)[C@@H](O)[C@@H]2O)[C@H](O)[C@H](O)[C@H]1O | > 10 µM | > 10 µM | > 10 µM | > 10 µM | 102% | 103% | 123.31% | 31.7 µM
O=C1c2c(O)cc(O)cc2O[C@H](c2cc(O)c(O)c(O)c2)[C@H]1O [AMPELOPSIN] | > 10 µM | > 10 µM | > 10 µM | > 10 µM | 110% | 97% | 172.04% | 32.7 µM
O=c1c(O[C@@H]2O[C@H](CO)[C@@H](O)[C@H](O)[C@H]2O)c(-c2ccc(O)cc2)oc2cc(O)cc(O)c12 [ASTRAGALIN] | > 10 µM | > 10 µM | > 10 µM | > 10 µM | 115% | 97.5% | 114.67% | 23.5 µM
COc1cc([C@@H]2c3cc4c(cc3[C@@H](O[C@@H]3O[C@@H]5CO[C@@H](C)O[C@H]5[C@H](O)[C@H]3O)[C@H]3COC(=O)[C@H]23)OCO4)cc(OC)c1O [ETOPOSIDE] | 1.95 µM | 1.1 µM | 1.24 µM | 0.92 µM | – | – | – | –
O=c1c(O[C@@H]2O[C@H](CO)[C@@H](O)[C@H](O)[C@H]2O)c(-c2ccc(O)c(O)c2)oc2cc(O)cc(O)c12 [ISOQUERCETIN] | > 10 µM | > 10 µM | > 10 µM | > 10 µM | 107% | 95.6% | 98.67% | 55.6 µM
O=c1c(O)c(-c2ccc(O)cc2)oc2cc(O)cc(O)c12 [KAEMPFEROL] | > 10 µM | > 10 µM | > 10 µM | > 10 µM | 97.2% | 119% | 115.98% | 8.86 µM
C[C@@H]1O[C@@H](OC[C@H]2O[C@@H](Oc3c(-c4ccc(O)cc4)oc4cc(O)cc(O)c4c3=O)[C@H](O)[C@@H](O)[C@@H]2O)[C@H](O)[C@H](O)[C@H]1O [NICOTIFLOROSIDE] | > 10 µM | > 10 µM | > 10 µM | > 10 µM | 99.6% | 97.9% | 97.59% | 44.4 µM
O=c1c(O)c(-c2ccc(O)c(O)c2)oc2cc(O)cc(O)c12 [QUERCETIN] | > 10 µM | > 10 µM | > 10 µM | > 10 µM | 103% | 101% | 118.77% | 19.1 µM
C[C@@H]1O[C@@H](OC[C@H]2O[C@@H](Oc3c(-c4ccc(O)c(O)c4)oc4cc(O)cc(O)c4c3=O)[C@H](O)[C@@H](O)[C@@H]2O)[C@H](O)[C@H](O)[C@H]1O [RUTIN] | > 10 µM | > 10 µM | > 10 µM | > 10 µM | 113% | 99.2% | 108.27% | 24.3 µM
CCCCC/C=C/C(=O)CCc1ccc(O)c(OC)c1 [SHOGAOL] | – | – | – | – | 104% | – | 143.74% | –
CNC(=N)NCCC[C@H](N)C(=O)O [TILARGININE] | – | – | – | – | – | 120% | – | 21.2 µM
